Screening data as filed in PubChem BioAssay.
Hits are enriched below; roughly 2% of the tested compounds scored in any of these assays.
CAL PDZ FP-1 – inhibitors of human CAL PDZ peptide binding | purified CAL PDZ, TMR-peptide fluorescence polarization, 1 h | inhibition, % at 24.9 µM | Q9HD26 | 300,000 compounds, 0.92% hits | AID 602252;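 active = mean inhibition of at least 30% with at least half of replicates also reaching 30%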;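 also: 0% = DMSO neutral control and 100% = excess unlabeled competitor peptide PRC23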
PKA-R1A activ – PKA-R1A complex activation | P00514+P68181 | PKA-R1A dissociation, Cy5-IP20 fluorescence polarization; scaled: DMSO 0%, 113 µM cGMP 100% | activation, % at 11.4 µM | 340,000 compounds, 0.083% hits | AID 504707;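 active = percent activation above the mean of all tested compounds plus 3 SD, cut at about 19% in these data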;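 also: higher means more PKAc released from R1A so a rise in polarization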
PKA-R2B activ – activates the human PKA-R2B holoenzyme complex; P22694+P31323; PKA-R2B holoenzyme dissociation, Cy5-IP20 fluorescence polarization; R2B truncated from residue 108, S112A mutant; 0% DMSO only, 100% 113 µM cGMP; activation, % at 11.4 µM; 340,000 compounds, 0.079% hits; AID 504700;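 active = activation above a cutoff set at the mean over all compounds plus 3 SD, cut at about 18% in these data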;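 also: higher means more holoenzyme dissociation and a rise in polarization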
NTR1 ag – agonists of human neurotensin receptor NTR1; P30989; NTR1-U2OS beta-arrestin-GFP spot imaging, agonist mode; activation, % at 20 µM; 330,000 compounds, 0.17% hits; AID 493036;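 active = activation at or above 40% of the spot to cytoplasm intensity ratio, with at least 20 cells analyzed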;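 also: 0% = DMSO without peptide and 100% = 100 nM NTR1 peptide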
Target sequence (P30989 whole entry, looked up): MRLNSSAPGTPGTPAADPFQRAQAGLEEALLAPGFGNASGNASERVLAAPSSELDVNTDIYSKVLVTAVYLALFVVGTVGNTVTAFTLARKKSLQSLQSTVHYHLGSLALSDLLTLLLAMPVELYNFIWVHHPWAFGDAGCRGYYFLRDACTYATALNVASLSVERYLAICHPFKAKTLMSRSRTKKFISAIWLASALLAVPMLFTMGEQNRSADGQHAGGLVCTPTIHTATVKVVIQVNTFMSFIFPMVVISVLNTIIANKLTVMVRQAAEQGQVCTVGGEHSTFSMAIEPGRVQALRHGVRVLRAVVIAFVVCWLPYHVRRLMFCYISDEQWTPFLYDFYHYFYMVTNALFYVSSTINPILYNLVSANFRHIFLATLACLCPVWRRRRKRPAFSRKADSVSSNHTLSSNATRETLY
CAL PDZ FP-2 – inhibitors of human CAL PDZ peptide binding. inhibition, % at 20 µM. Q9HD26. 330,000 compounds, 0.02% hits. purified CAL PDZ, TMR-peptide fluorescence polarization, 1 h;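 active = highest replicate inhibition of at least 40%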;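 also: plate controls were DMSO neutral control wells for no effect and unlabeled competitor peptide control wells for full effect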
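material = purified tagged CAL PDZ domain construct (CerCALP) | buffer or medium = sodium phosphate/NaCl buffer pH 7.4 with TCEP, IgG, Thesit | reagent = TMR-labelled reporter peptide T*-PRC34 bound in PDZ groove | incubation = 1 h room-temperature incubation prior to read | measured by = fluorescence polarization (mP) | evaluation = percent inhibition from loss of millipolarization | control set = unlabelled peptide and DMSO controls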
dFosB activator – enhances mouse delta FosB homodimer DNA binding. activation, % at 25 µM. purified delta FosB, TAMRA-CDK5 oligo fluorescence polarization; percent of positive-control signal above neutral wells. 340,000 compounds, 0.99% hits;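 active = mean activation above about 17%, with every replicate also reaching it, limit read from the data, passing the limit was not always enough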
NTR1 ag conf – NTR1 (human) agonism, confirmed; activation, % at 20 µM; NTR1-U2OS beta-arrestin-GFP translocation imaging; 480 compounds, 38% hits; shares compounds with NTR1 ag;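 active = mean activation at 20 µM of at least 40%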;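 also: 0% = DMSO without peptide and 100% = 100 nM NTR1 peptide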
An asterisk follows results filed as active; u = inconclusive; x = not tested or not shown.

SMILES	CAL PDZ FP-1	PKA-R1A activ	PKA-R2B activ	NTR1 ag	CAL PDZ FP-2	dFosB activator	NTR1 ag conf
CCOC(=O)c1cc(-c2ccccc2)sc1NC(=O)C(C)Sc1nnc(N)s1 (centres undefined)	-7	-14	-8	44*	0	-3	25
CNC(=O)CN(c1ccc(C23CC4CC(CC(C4)C2)C3)cc1)S(C)(=O)=O	0	8	-5	2	0	3	x
Cc1cc(S(=O)(=O)N2c3ccc(F)cc3CCC2C)ccc1-n1cnnn1 (centres undefined)	x	2	1	1	-1	-3	x
O=Cc1ccc(Sc2nnc(-c3ccccc3)o2)c([N+](=O)[O-])c1	0	-3	-8	u	-1	-8	8
Fc1cnc(N/N=C/c2ccc(-c3ccc(Br)cc3)o2)nc1N1CCOCC1	x	-4	7	41*	-1	-6	24
CC1CCCCC12NC(=O)N(CC(=O)OCC(=O)NC(=O)c1ccccc1)C2=O (centres undefined)	-8	-6	-9	-1	-3	-6	x
CCn1c(CCCc2ccc(OC)c(C)c2)n[nH]c1=S	x	16	-7	2	-4	-1	x
COc1cc(/C=C2\C(=O)ON=C2c2ccc(Cl)cc2)ccc1O	x	x	x	49*	x	x	81*
CCNc1nc(OCCNS(=O)(=O)c2cc(C)ccc2C)nc(N(C)C)n1	-1	-7	-6	0	-1	-1	x
O=CC1=C(c2ccccc2)Oc2ccccc2O1	-6	-16	-5	44*	-3	-17	62*
CCc1ccc2c(c1)C1(C(=O)N2)N2CCCC2C(C(=O)c2ccc3ccccc3c2)C12C(=O)Nc1ccccc12 (centres undefined)	-6	-3	-4	55*	0	-11	87*
CCCC(=O)NC(=S)Nc1cccc(Cl)c1N1CCCC1	-2	-5	-11	51*	0	-8	15
N#C/C(=C\c1cn[nH]c1-c1ccc(Cl)cc1)C(=O)NCc1ccccc1	-4	-5	-2	43*	-3	-19	9
CCOC(=O)C1=C(COC(=O)[C@@H]2CCCN2S(=O)(=O)c2ccc(C)cc2)NC(=O)NC1C (some centres undefined)	-5	-3	-4	2	1	-8	x
O=C(COCC(=O)Nc1cccc(C(F)(F)F)c1)Nc1cccc(C(F)(F)F)c1	-1	-4	8	47*	0	-12	12
O=C(c1ccccc1F)N1CCCC(N2CCN(Cc3ccc4c(c3)OCO4)CC2)C1 (centres undefined)	x	-13	-12	x	x	x	x
Cc1ccc(S(=O)(=O)N(C)C)cc1NC(=O)CSc1nnc(C2CC2)n1C1CC1	-1	15	9	4	0	-6	x
Cc1cc2oc3c(c(=O)c2cc1C)C(c1ccc(F)cc1)N(CCCN1CCOCC1)C3=O (centres undefined)	x	0	5	-2	-2	u	x
CCc1ccc(-c2cn(-c3nc(C)cc(C)n3)c(=N)o2)cc1	x	-3	1	46*	-1	-9	32
CCN(CC)CCCNC(=O)c1cc2c(-c3cccc(OC)c3)nn(C)c2s1	x	-6	-7	0	-5	-42	x
CCC(C)(C)C1CCC2(CC1)NC(=O)N(CC(=O)N(C)Cc1ccc3c(c1)OCCO3)C2=O (centres undefined)	-1	12	1	8	0	-8	x
CCN(CCNCC(O)COc1ccccc1C(C)C)c1cccc(C)c1 (centres undefined)	-5	-8	-13	54*	x	2	15
O=C(COC(=O)CNC(=O)c1ccccc1)NCCNC(=O)COC(=O)CNC(=O)c1ccccc1	0	-1	-8	2	0	-5	x
CCOc1ccc(CCN2C(=S)N([C@@H](CC(C)C)CN3CCCC3CN3C(=S)NC[C@@H]3CC(C)C)C[C@@H]2Cc2ccccc2)cc1 (some centres undefined)	-2	-2	3	x	0	4	x
O=C(/C=C/c1c(F)cccc1Cl)c1ccc(O)cc1	3	6	-5	63*	-4	-8	5
SMILES	CAL PDZ FP-1	PKA-R1A activ	PKA-R2B activ	NTR1 ag	CAL PDZ FP-2	dFosB activator	NTR1 ag conf
COC(=O)c1ccc(Nc2nc3ccc(C)cc3n3cnnc23)cc1	-1	-7	11	3	0	-1	x
COc1ccc(/C(C)=N/NC(=O)c2cc(-c3cccnc3)nc3ccccc23)cc1	-1	-4	1	2	-3	-5	x
O=[N+]([O-])c1ccc(Nc2c3ccccc3nc3ccccc23)cc1	1	12	0	44*	0	-12	10
O=C(N[C@@H](Cc1ccccc1)C(=O)OCc1ccccc1)c1nc[nH]c1C(=O)N1CCc2ccccc2C1	-2	-3	-7	48*	-2	-5	10
COc1ccc(C(C[N+](=O)[O-])c2c(C)[nH]n(-c3ccccc3)c2=O)cc1 (centres undefined)	-3	-10	8	42*	x	3	25
CCOc1cc(/C=C\[N+](=O)[O-])ccc1OCC(=O)Nc1ccccc1C	3	-13	-1	45*	-1	-3	51*
COC(=O)c1ccc2c(c1)C(C)(C)C(/C=C/c1ccccc1O)=[N+]2C	-30	-18	-3	50*	x	111*	51*
C/C(=N\NC(=O)c1nnn(-c2nonc2N)c1C(C)C)c1ccncc1	7	6	11	0	x	-2	x
O=C(N/C=N/OCc1ccc(Cl)cc1Cl)NOCc1ncc(C(F)(F)F)cc1Cl	-4	-13	-7	41*	0	-2	12
O=C(NCCc1c[nH]c2ccccc12)OCCCCOC(=O)NCCc1c[nH]c2ccccc12	-3	5	-12	67*	0	-13	17
O=C(CSc1nnc(NC(=O)c2ccco2)s1)Nc1cccc(F)c1	0	6	1	0	-1	u	x
COCCN1C2=C(C(=O)CC(C)(C)C2)C(c2ccc(OC)c(OC)c2)C2=C1CC(C)(C)CC2=O	-1	-4	-1	0	-1	-3	x
COc1ccc(Nc2ccccc2NC(=O)c2ccccc2Br)cc1	0	6	-3	3	-2	-4	x
Oc1ccc(-c2nc3c4c(ncn3n2)-c2ccccc2CC42CCCC2)cc1	1	1	1	46*	-1	4	32
O=C(NC(=S)Nc1cccc(Cl)c1N1CCOCC1)c1cccs1	-4	-10	-9	43*	-1	-1	15
Cc1ccc(C(=O)N2CCN(c3ccccn3)CC2)cc1C	-2	6	-9	-1	9	-3	x
CCCCn1c(SCC(=O)N2CCC(C)CC2)nc2cc(S(N)(=O)=O)ccc21	x	-3	-3	44*	-1	-9	50*
CC1=C(C(=O)OC2CCCCCCC2)C(c2cc3c(cc2Br)OCO3)CC(=O)N1 (centres undefined)	-4	-12	4	44*	1	-5	42*
COC(=O)CSc1nc(N)c2c3c(sc2n1)C(c1ccccc1)SC(c1ccccc1)C3 (centres undefined)	-5	11	4	50*	0	-12	32
